Fewer inactive variants are shown than the library holds.
B1: tRNA (parent)
chain: GUUCCGUUGGCGUAAUGGUAACGCGUCUCCCUCCUAAGGAGAAGACUGCGGGUUCGAGUCCCGUACGGAACG

Variants of: B1
Assay: yeast fitness relative to wild type (ratio to wild type); higher = fitter; tRNA-Arg(CCU), competitive growth, 37 C, YPD
Procedure, shortened: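 Changes in genotype frequencies gave Darwinian fitness relative to wild type. Frequencies were read by 100-nucleotide paired-end sequencing of gene amplicons before and after pooled Saccharomyces cerevisiae strains, carrying tRNA-Arg(CCU) gene variants at the native locus, were competed in YPD at 37°C for 24 hours in six replicates. A genotype was kept only with ≥ 100 starting reads, and estimates < 0.5 were set to 0.5.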

Question: With A20U C31A C33G U47C C60A as the variant, how does the yeast fitness read?
Answer: ≤ 0.5

Question: Which yeast fitness does the source give for A20U C22G C60G C66G here?
Answer: ≤ 0.5

Question: Which yeast fitness does the source give for A20G C49U C66U A70C here?
Answer: ≤ 0.5

Question: For A20U C31G U32G, which yeast fitness is on record?
Answer: 0.531

Question: With A20G G23A G38C G63A C66A as the variant, how does the yeast fitness read?
Answer: ≤ 0.5

Question: Which yeast fitness does the source give for A20G C29G A40G C49G here?
Answer: ≤ 0.5

Question: For A20G C60A A70U, which yeast fitness is on record?
Answer: 0.605

Question: For A20G C60A A70C, which yeast fitness is on record?
Answer: 0.556

Question: Which yeast fitness does the source give for A20U C24G here?
Answer: 0.601

Question: Which yeast fitness does the source give for A20G U28A C31U U54A here?
Answer: 0.613

Question: For A20G G48A, which yeast fitness is on record?
Answer: 0.933

Question: Which yeast fitness does the source give for A20U A36G C55U here?
Answer: 0.573

Question: For A20G C34U G38A A43G G68U, which yeast fitness is on record?
Answer: ≤ 0.5

Question: Which yeast fitness does the source give for A20G U35C A36G here?
Answer: 0.727

Question: For A20G U32C A57G, which yeast fitness is on record?
Answer: 0.724

Question: Which yeast fitness does the source give for A20U C29G G38C G39A A43C C60G A65C here?
Answer: ≤ 0.5

Question: For A20U A45C G50A, which yeast fitness is on record?
Answer: 0.675

Question: With A20U A45C C55U A57U as the variant, how does the yeast fitness read?
Answer: ≤ 0.5

Question: Which yeast fitness does the source give for A20G C29G C34A here?
Answer: ≤ 0.5

Question: Which yeast fitness does the source give for A20U A42C A69U here?
Answer: 0.564

Question: Which yeast fitness does the source give for A20G C27A G48A here?
Answer: 0.762

Question: Which yeast fitness does the source give for A20U A42C G56A here?
Answer: ≤ 0.5

Question: For A20G U26A, which yeast fitness is on record?
Answer: 0.884

Question: Which yeast fitness does the source give for A20U A21U A69U here?
Answer: 0.675

Question: For A20G C29U A57C, which yeast fitness is on record?
Answer: ≤ 0.5

Question: With A20U C27G C30G A43G A65C G68C as the variant, how does the yeast fitness read?
Answer: ≤ 0.5

Question: With A20G U35A U54G as the variant, how does the yeast fitness read?
Answer: ≤ 0.5

Question: With A20U A36G C55G A65U as the variant, how does the yeast fitness read?
Answer: 0.52

Question: Which yeast fitness does the source give for A20G G67U here?
Answer: 0.965

Question: Which yeast fitness does the source give for A20G G67C here?
Answer: 0.861

Question: For A20U C27G C29U C62G, which yeast fitness is on record?
Answer: ≤ 0.5

Question: With A20G U32A C34G A43G G50C U64A as the variant, how does the yeast fitness read?
Answer: ≤ 0.5

Question: With A20G C46U G50C C61A A70C as the variant, how does the yeast fitness read?
Answer: 0.7

Question: For A20U C27U U64C, which yeast fitness is on record?
Answer: 0.954

Question: For A20U A37C C46G, which yeast fitness is on record?
Answer: 0.528

Question: For A20G G23A A45U G56A, which yeast fitness is on record?
Answer: 0.539

Question: Which yeast fitness does the source give for A20U A21C A45U here?
Answer: 0.675

Question: For A20U A40U C46G C62G C66U A70C, which yeast fitness is on record?
Answer: 0.573

Question: Which yeast fitness does the source give for A20G U28G A57U C62U here?
Answer: ≤ 0.5

Question: For A20U A43C, which yeast fitness is on record?
Answer: 0.775

Question: With A20U A43U as the variant, how does the yeast fitness read?
Answer: 0.905

Question: For A20U A43G, which yeast fitness is on record?
Answer: 0.978

Question: For A20G C33U G39A A69C, which yeast fitness is on record?
Answer: ≤ 0.5

Question: With A20G G50C C60G as the variant, how does the yeast fitness read?
Answer: 0.634

Question: With A20U C24G C55A as the variant, how does the yeast fitness read?
Answer: ≤ 0.5

Question: For A20G G41A C60G A65G, which yeast fitness is on record?
Answer: 0.585

Question: With A20G C60G A70C as the variant, how does the yeast fitness read?
Answer: 0.604

Question: With A20U C30U as the variant, how does the yeast fitness read?
Answer: 0.783

Question: With A20G U59A as the variant, how does the yeast fitness read?
Answer: 0.79

Question: For A20G U59C, which yeast fitness is on record?
Answer: 0.972

Question: Which yeast fitness does the source give for A20G U59G here?
Answer: 0.921

Question: With A20U C22A U32G as the variant, how does the yeast fitness read?
Answer: ≤ 0.5

Question: Which yeast fitness does the source give for A20U C31A here?
Answer: 0.803

Question: Which yeast fitness does the source give for A20U C31U here?
Answer: 0.926

Question: Which yeast fitness does the source give for A20U A40U here?
Answer: 0.654

Question: Which yeast fitness does the source give for A20U A40C here?
Answer: 0.712

Question: For A20U C30A G58C G68A, which yeast fitness is on record?
Answer: ≤ 0.5

Question: For A20G U64G, which yeast fitness is on record?
Answer: 0.817

Question: For A20G U64A, which yeast fitness is on record?
Answer: 0.902

Question: For A20G U64C, which yeast fitness is on record?
Answer: 0.929

Question: With A20U A21C C31A as the variant, how does the yeast fitness read?
Answer: ≤ 0.5

Question: For A20U A21U C31G C55A G68U, which yeast fitness is on record?
Answer: ≤ 0.5

Question: For A20G U59G A65U, which yeast fitness is on record?
Answer: 1.05

Question: With A20G C33A G44A as the variant, how does the yeast fitness read?
Answer: 0.535

Question: Which yeast fitness does the source give for A20U C29A C30U A36U A70C here?
Answer: 0.594

Question: For A20G G68U, which yeast fitness is on record?
Answer: 0.866

Question: With A20G G68C as the variant, how does the yeast fitness read?
Answer: 0.758

Question: For A20G C33A A37G C62A, which yeast fitness is on record?
Answer: ≤ 0.5

Question: Which yeast fitness does the source give for A20G C27U G58C here?
Answer: 0.78

Question: With A20U C27G C34A C46G C55A as the variant, how does the yeast fitness read?
Answer: ≤ 0.5

Question: For A20G U28C, which yeast fitness is on record?
Answer: 0.934

Question: For A20G U28A A37G C55G, which yeast fitness is on record?
Answer: 0.578

Question: With A20U A36G C55G G56A as the variant, how does the yeast fitness read?
Answer: ≤ 0.5

Question: For A20U C22U C46U A57G, which yeast fitness is on record?
Answer: ≤ 0.5

Question: With A20G C29U C55G A57C C61U as the variant, how does the yeast fitness read?
Answer: 0.746

Question: With A20U A40G G44C as the variant, how does the yeast fitness read?
Answer: ≤ 0.5

Question: With A20G C49U as the variant, how does the yeast fitness read?
Answer: 0.922

Question: For A20G C49G, which yeast fitness is on record?
Answer: 0.855

Question: Which yeast fitness does the source give for A20G C31U A36U here?
Answer: 0.53

Question: With A20G G23A C24G C60G as the variant, how does the yeast fitness read?
Answer: ≤ 0.5

Question: Which yeast fitness does the source give for A20G C49U C66U here?
Answer: 0.684

Question: With A20G C34U A43C A57U G58A C62G as the variant, how does the yeast fitness read?
Answer: ≤ 0.5

Question: Which yeast fitness does the source give for A20G U28G A69U here?
Answer: ≤ 0.5

From the RNAGym collection of RNA variant scans (doi:10.1126/science.aae0568)
